High-throughput results deposited in PubChem by several laboratories.
An excerpt weighted towards active compounds, which were near 1.9% of everything screened.
Vif imaging: blocks HIV Vif function; HEK293T cells, Vif self-association by quenched fluorescence, imaging, 24 h; inhibition, % at 7.49 µM; hit rate 0.35% among 340,000; in the data active = inhibition above about 50%, passing the limit was not always enough
MsrA inhibitor: inhibits bovine methionine sulfoxide reductase A. purified bovine MsrA, absorbance read-out. inhibition, % at 15.5 µM. hit rate 0.75% among 360,000. AID 651718; in the data active = inhibition above about 4.5%;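 note: 0% = vehicle wells with enzyme and 100% = reference inhibitor wells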
N-glyco inh: blocks N-linked glycosylation in D54 reporter cells; reporter increase, % at 12.5 µM; hit rate 0.23% among 360,000; D54 ERlucT glycosylation luciferase reporter, 24 h; percent of 100 nM tunicamycin response;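 active = mean luciferase reporter signal, scaled so untreated is 0 and the glycosylation-blocking control 100, at or above a set limit in every replicate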;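 note: luciferase carries N-glycosylation sites so blocking glycosylation raises the light; 0% = median of neutral control wells and 100% = median of 100 nM tunicamycin wells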
MsrA act: activators of bovine methionine sulfoxide reductase A. purified bovine MsrA, absorbance read-out. activation, % at 10.6 µM. hit rate 0.3% among 360,000. AID 602163; in the data active = activation above about 7.5%;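 note: 0% = vehicle and 100% = reference activator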
UCH37 DUB inh: blocks the human deubiquitinase UCH37 | purified proteasome/UCH37, Ub-AMC cleavage fluorescence | Q9Y5K5 | hit rate 0.33% among 330,000 | AID 588478 | inhibition, % (concentration not given with the values);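 active = mean inhibition over replicate wells above about 20%, limit read from the data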;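 note: 0% = compound-free wells with enzyme and 100% = wells lacking proteasome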
Target sequence (Q9Y5K5 whole entry, looked up): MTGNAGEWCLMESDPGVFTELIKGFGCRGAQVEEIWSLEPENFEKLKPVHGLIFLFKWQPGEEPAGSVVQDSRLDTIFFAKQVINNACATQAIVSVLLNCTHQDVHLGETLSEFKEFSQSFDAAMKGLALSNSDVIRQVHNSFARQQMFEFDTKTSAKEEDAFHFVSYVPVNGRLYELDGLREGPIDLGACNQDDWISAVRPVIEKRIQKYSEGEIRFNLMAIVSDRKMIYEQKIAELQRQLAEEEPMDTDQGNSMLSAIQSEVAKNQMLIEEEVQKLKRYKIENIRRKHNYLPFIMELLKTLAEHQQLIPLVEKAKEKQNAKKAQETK
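Material: Human UCH37 enzyme supplied as purified proteasome complex | Schedule: 30 min compound-proteasome preincubation then 25 min substrate reaction, room temperature | Detection: AMC fluorescence from Ub-AMC cleavage, excitation 355 nm, emission 460 nm | Benchmarks: Wells without proteasome as full block, compound-free enzyme plus substrate as uninhibited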
aDG glyco up: increases alpha dystroglycan glycosylation | Pro5-aDG cells, alpha-DG glycosylation AlphaScreen (IIH6); 0% Pro5, 100% B10-LARGE cell signal | activation, % at 10 µM | hit rate 0.22% among 360,000 | AID 624168;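 active = activation of at least 8% versus controls, or a plate z-score of at least 8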;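 note: Pro5 are CHO cells carrying HIG-tagged alpha-DG that lacks glycosylation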
* hit, by the source's call; u = inconclusive; x = no result given.

SMILES | Vif imaging | MsrA inhibitor | N-glyco inh | MsrA act | UCH37 DUB inh | aDG glyco up
O=C(NN=Cc1ccccc1F)NC12CC3CC(CC(C3)C1)C2 | x | x | x | x | 1 | x
CC(CC(=O)NCc1ccccc1Cl)=NNC(=O)c1ccccn1 | x | x | x | x | 1 | x
COc1cc(C(=O)NC2CCN(C)CC2)ccc1Nc1ncc2c(n1)N(C1CCCC1)CCC(=O)N2C(C)C | -3 | x | 59* | -10 | x | 0
O=C(CSc1nncs1)NCc1ccc(F)cc1 | 51* | -1 | 2 | -7 | 1 | 0
Cc1cc(C(=O)N/N=C/C=C/c2ccc3c(c2)OCO3)n[nH]1 | -4 | 8.9* | 1 | -6 | x | 0
Cc1ccc(C=NNC(=O)c2nnn(-c3nonc3N)c2CSc2ccc(Cl)cc2)o1 | x | x | x | x | -11 | x
O=C1CCN(CCCc2ccccc2)CCN1[C@H](CO)c1ccccc1 | -3 | 1 | 0 | -6 | 28* | 0
Fc1ccc(-c2nc3c4ccccc4ccn3c2CC2CCCCC2)cc1 | x | 0 | -5 | -2 | x | 4
CCOc1ccc(OCC(=O)N(CCC2=CCCCC2)c2c(N)n(Cc3ccccc3)c(=O)[nH]c2=O)cc1 | -9 | 0 | 80* | -3 | x | 0
CSc1cccc(NC(=O)/C=C/c2ccco2)c1 | -2 | 1 | 5 | -4 | 0 | 0
CCCOc1ccc(C(=O)ON=C(CC)c2ccc(C)cc2)cc1 | x | x | x | x | 7 | x
O=C(NN=Cc1ccoc1)c1ccccc1O | x | x | x | x | 2 | x
COc1cc(O)ccc1C=NNC(=O)c1ccc([N+](=O)[O-])cc1 | x | x | x | x | 5 | x
Cc1nc2ccccn2c1C(=O)NN=Cc1ccc(F)cc1 | x | x | x | x | 6 | x
O=C(N/N=C/c1ccc([N+](=O)[O-])s1)C(O)c1ccccc1 (stereo unspecified) | -1 | 3 | -7 | -3 | x | 11*
Nc1nnc(CC(=O)NN=Cc2ccc(-c3cccc(Cl)c3)o2)s1 | x | x | x | x | -12 | x
COC(=O)C1=C(C)N(Cc2ccco2)C(=O)/C1=C\c1ccc(N(C)C)cc1 | 71* | -1 | -2 | 0 | 3 | 1
C[C@H](NC(=O)c1nc[nH]c1C(=O)N[C@@H](C)C(=O)OCc1ccccc1)C(=O)OCc1ccccc1 | 68* | 0 | 3 | -6 | 3 | 0
CCn1cc(CN2CCCC(C(=O)Nc3cccc(-c4cc5ccccc5[nH]4)c3)C2)c(C)n1 (stereo unspecified) | 53* | -2 | -3 | -12 | -7 | 0
CN1CCN(c2ccc(-c3cccc(NC(=O)COc4ccc(Cl)cc4Cl)c3)nn2)CC1 | -9 | -1 | -13 | 1 | 9 | 5.2*
COc1ccccc1C(=O)COC(=O)c1cc(=O)[nH]c2ccccc12 | 9 | 1 | 0 | -1 | -11 | 0
CCOC(=O)c1[nH]c(C)c(C(=O)Nc2cc(Cl)ccc2C)c1C | 14 | -2 | 29* | -2 | -1 | 0
O=C(O)c1ccc(N=NN2CCCCCC2)cc1 | -4 | 4 | -10 | -4 | 7 | 0
COc1ccc(OCC(=O)Nc2cc3c(cc2C(=O)O)OCCCO3)cc1 | 52* | -1 | 3 | -2 | x | 0
CCC(=O)N1CCN(c2ccc(NC(=O)c3ccc([N+](=O)[O-])o3)cc2)CC1 | 73* | 1 | -3 | -4 | 8 | -1
SMILES | Vif imaging | MsrA inhibitor | N-glyco inh | MsrA act | UCH37 DUB inh | aDG glyco up
O=C1N/C(=N/N=C/c2ccco2)SC1Cc1ccccc1 (stereo unspecified) | -3 | 4.6* | 1 | -4 | x | 0
O=C(/C=C/c1ccc(O)cc1)c1ccc(NC2=C(N3CCCCC3)C(=O)c3ccccc3C2=O)cc1 | -2 | 3 | -14 | 1 | 22* | 4
Cc1cc(/C=C(/C#N)c2cccc(Cl)c2)c(C)n1C | 4 | 4.6* | -2 | -4 | -2 | 0
COc1ccc(NC(=O)Cn2ncc(Cl)c(Cl)c2=O)cc1S(=O)(=O)N1CCOCC1 | 59* | -1 | 13 | -8 | 5 | 0
Cc1ccc(OCC(=O)NN=C2CCOc3c(C)cccc32)cc1 | x | x | x | x | 2 | x
CC(=O)C1=C(O)C=C(c2ccco2)CC1c1ccco1 (stereo unspecified) | -9 | 4.8* | 0 | -13 | 7 | 0
CCOC(=O)C1CCCN(C(=O)c2cc(S(=O)(=O)N(C)C)ccc2N2CCCC2)C1 (stereo unspecified) | 56* | 1 | 1 | -3 | 1 | 0
CCOc1ccc(C(Nc2cccnc2)c2cc(Cl)c3cccnc3c2O)cc1 (stereo unspecified) | 1 | 0 | 22 | -4 | 22* | 0
CCn1c(CCNS(=O)(=O)c2ccccc2Br)nnc1SC | 54* | 0 | 1 | -5 | 3 | 0
CCOC(=O)C1=C(C)n2c(sc(=C3C(=O)Nc4ccccc43)c2=O)=NC1c1ccc(OC)cc1 (stereo unspecified) | x | x | x | x | 2 | x
CC(=O)Nc1ccc(-c2ccnc3c2CC(C(=O)NCc2ccccc2)O3)cc1 (stereo unspecified) | 66* | -1 | 16 | -2 | x | 0
N#Cc1nc(-c2ccccc2F)oc1N1CCCC1 | -11 | 2 | 1 | -2 | -421 | 0
COc1ccccc1-c1csc(C(NC(C)=O)c2ccc(F)c(F)c2)n1 (stereo unspecified) | -3 | 1 | u | -4 | x | 0
Cc1ccccc1C(=O)Nc1c(C(=O)N2CCCC2)cnn1-c1ccccc1 | x | 0 | 1 | -2 | 1 | 0
CC(Cc1ccccc1)=NNC(=O)CNC(=O)c1cccc(F)c1 | x | x | x | x | 0 | x
COc1ccc(NC(=O)CCC(=O)N/N=C/c2cn(C)nc2C)cc1 | 54* | -1 | 1 | -4 | x | 0
COc1ccc2c(c1)[C@@H]1[C@H](CO2)[C@H](c2ccccc2)[C@]2(C)C(=O)Nc3ccc(C)cc3C(=O)N12 | -5 | x | 34* | -1 | 3 | 0
COc1cc(/C=C2\SC(=O)N(c3cccc(Cl)c3)C2=O)cc([N+](=O)[O-])c1O | 5 | 1 | 1 | -2 | 7 | 0
CCOC(=O)Nc1ccc2c(c1)ncn2C1CCCCC1 | 82* | 0 | -1 | -3 | 1 | 0
COc1cc(/C=N/Nc2nc3ccccc3[nH]c2=O)ccc1O | 1 | 1 | 2 | -5 | x | 0
O=c1ccn([C@@H]2O[C@H](CNCc3ccc(-n4cccn4)cc3)[C@@H](O)[C@H]2O)c(=O)[nH]1 | 96* | -1 | 3 | 0 | x | 0
COc1ccc(CC(=O)OCC(=O)NCc2ccc(Cl)cc2)cc1 | 80* | 3 | 1 | -7 | 0 | 0
CCN1C/C(=C/c2ccc(OC)c(O)c2)C(=O)/C(=C/c2ccc(OC)c(O)c2)C1 | 0 | 0 | 24 | -8 | 3 | 0
O=C(Nc1ccon1)c1ccc(N2CCCCC2)c([N+](=O)[O-])c1 | 5 | 0 | -5 | -2 | 5 | 0
